RORa inhibitor: inhibitors of orphan receptor RORA, primary screen, cell-based, luminescence | actives 0.43% (n = 65,000) | CHO-K1 Gal4-RORA LBD luciferase reporter | Nuclear receptor ROR-alpha (Homo sapiens), P35398 | inhibition, % at 10 µM;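 active means inhibition above the mean of all tested compounds plus 3 SD, cut at about 52% in these data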;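 further: 0% = RORA-transfected cells with DMSO and 100% = mock-transfected cells lacking RORA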
Target sequence (P35398 whole entry, looked up, the tested form may be a part): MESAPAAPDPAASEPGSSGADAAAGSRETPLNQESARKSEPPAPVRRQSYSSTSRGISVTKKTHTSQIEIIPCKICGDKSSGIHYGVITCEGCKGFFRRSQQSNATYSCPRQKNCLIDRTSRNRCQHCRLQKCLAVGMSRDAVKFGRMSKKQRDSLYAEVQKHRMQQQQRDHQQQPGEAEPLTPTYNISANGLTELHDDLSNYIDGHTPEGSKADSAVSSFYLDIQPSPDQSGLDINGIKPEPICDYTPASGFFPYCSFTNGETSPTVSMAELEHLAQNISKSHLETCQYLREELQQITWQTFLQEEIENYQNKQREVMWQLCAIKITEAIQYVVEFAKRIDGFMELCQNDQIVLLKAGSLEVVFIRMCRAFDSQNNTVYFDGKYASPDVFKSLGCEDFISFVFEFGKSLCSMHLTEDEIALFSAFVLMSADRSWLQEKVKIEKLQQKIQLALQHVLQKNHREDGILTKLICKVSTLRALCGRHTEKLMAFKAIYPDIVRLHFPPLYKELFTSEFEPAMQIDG
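test system = CHO-K1 Gal4-RORA LBD luciferase reporter cells | dosing = 10 µM single point | times = 20 h compound treatment, 37 °C | signal = luciferase luminescence | read-out = % inhibition of basal luciferase versus +RORA/-RORA DMSO controls | benchmarks = mock-transfected cells as 100%, +RORA DMSO cells as 0% | replicates = tested once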
Active calls of the source: *. Many of the other results were omitted from the sample, so hits are more common in it than they were.

SMILES	RORa inhibitor
CCCc1cc(NCCN2CCOCC2)n2c(nc3ccccc32)c1C#N	-5.7
COc1cccc(N2CCN(c3ncnc4c3[nH]c3ccccc34)CC2C)c1 (stereo not drawn)	95.3*
CCOCC(=O)Nc1nnc(C2CCCCC2)s1	-50.5
Cc1cc2c(cc(C(=O)OCC(=O)NCc3cccs3)n2C(C)C)o1	-56.6
COc1cccc(-c2noc(-c3cccs3)n2)c1	-66.5
COc1ccc(-c2nc(-c3ccccc3OC)no2)cc1OC	-56.0
COCC(C)NC(=O)CCS(=O)(=O)c1nc(-c2ccc(OC)cc2)cc(C(F)(F)F)n1 (stereo not drawn)	17.2
COc1ccc(N/C=C2\CCOC2=O)cc1	29.5
CCOc1ccccc1N(CC(=O)NCC1CCCO1)C(=O)CCC(=O)Nc1ccccn1 (stereo not drawn)	-14.1
CCOC(=O)c1c(C)nc(-c2ccccc2)nc1N	-51.1
CCOC(=O)C1=Nc2ccccc2C1=[N+]=[N-]	75.8*
Cc1ccc2c(c1)c1ncnc(N3CCC4(CC3)OCCO4)c1n2C	-62.1
O=C(Nc1nc(-c2nc3ccccc3s2)cs1)C1CC1	-51.0
CCOC(=O)N1CCN(C(=O)CSc2nnc(CNC(=O)c3c(F)cccc3Cl)o2)CC1	-10.8
CN(C)c1ccc(C2=NOC(CN3C(=O)c4ccccc4S3(=O)=O)C2)cc1 (stereo not drawn)	-60.1
N#CC(C#N)=c1ccc2c(c1)NC1(CCCCC1)N=2	58.1*
O=C(Cc1ccccc1)CC1(O)C(=O)Nc2ccccc21 (stereo not drawn)	4.4

Screens: PubChem BioAssay, The Scripps Research Institute Molecular Screening Center
